Assay [1] is described as follows: Inhibition of monoamine oxidase at 60 to 100 uM.
Assay [2] concerns Cortical neurone. Briefly: Neuroprotective activity against glutamate-induced neurotoxicity in ICR mouse cortical neurons at 5 to 10 uM preincubated for 1 hr before glutamate challenge measured after 24 hrs by MTT assay. The assay is classed as functional. An outline of the steps:
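Cortical neurons from E15 ICR mouse embryos, matured 12 days, supplement-free neurobasal during assay. 1 h compound pretreatment (0.1% methanol final), then 20 μM glutamate, kept 24 h. MTT 1 mg/mL for 1 h at 37 °C, formazan dissolved in DMSO, absorbance 540 nm; percent protection from control and glutamate-only OD.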

The test system of assay [3] is Cortical neurone. In words: Neuroprotective activity against AMPA-induced neurotoxicity in ICR mouse cortical neurons preincubated for 1 hr before AMPA challenge measured after 24 hrs by MTT assay. It counts as functional. An outline of the steps:
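Primary cortical cultures from gestation day 15 ICR mouse embryos, grown 12 days in B27-supplemented neurobasal medium, switched to neurobasal without supplement. Compound in methanol (0.1% final), added 1 h before 80 μM AMPA, then 24 h. Viability read by MTT (1 mg/mL, 1 h, 37 °C; DMSO-dissolved formazan at 540 nm), expressed relative to control and excitotoxin-alone wells.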

For assay [4], the system named is Cortical neurone. In words: Neuroprotective activity against kainate-induced neurotoxicity in ICR mouse cortical neurons preincubated for 1 hr before kainate challenge measured after 24 hrs by MTT assay. The assay is classed as functional. A digest of the protocol:
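Mouse (ICR, gestation day 15) cortical neuron cultures used at day 12 in neurobasal medium lacking supplement. Compound in methanol (0.1% final) given 1 h ahead of 200 μM kainate; incubation 24 h more. Viability by MTT (1 mg/mL, 1 h), DMSO-solubilised formazan at 540 nm, scaled between kainate-alone and untreated control.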
A general note: Formazan colour is commonly taken as a measure of viable cells.

Assay [5] has as its system Radical scavenging activity. Briefly: Antioxidant activity assessed as superoxide and DPPH radical scavenging activity. It counts as functional. On the technique in general: DPPH is a stable violet radical that fades when it is reduced.
Assay [6] has as its system Cortical neurone. In words: Neuroprotective activity against NMDA-induced neurotoxicity in ICR mouse cortical neurons preincubated for 1 hr before NMDA challenge measured after 24 hrs by MTT assay. The assay is classed as functional. A digest of the protocol: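 12-day ICR mouse (E15) cortical cultures in neurobasal medium without supplement. Pretreatment with compound (methanol vehicle, 0.1% final) for 1 h, then 40 μM NMDA for 24 h. Compound range 10 to 30 μM. Survival by MTT reduction, formazan in DMSO read at 540 nm, normalised as (toxin+compound − toxin)/(control − toxin) × 100.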

Assay [7] is described as follows: Neuroprotective activity against glutamate-induced neurotoxicity in primary cultured mouse cortical neurons preincubated for 1 hr before glutamate challenge measured after 24 hrs by MTT assay.

Calls of active or inactive are those of the source. No cut-off for these calls is given here.

On to `COc1ccc(N2CN(C=O)c3ccc(OC)cc3C2=O)c(CO)c1`, for which the outcome in assay [1] and in assay [2] was Active. Further, the result in assay [3], in assay [4], in assay [5] and in assay [7] was inactive. The Activity entry in assay [6] is “Dose-dependent effect”.

As to `COc1ccc(-n2cnc3ccc(OC)cc3c2=O)c(CO)c1`, the result in assay [1] and in assay [2] was Active. In addition, the outcome in assay [3], in assay [4], in assay [5] and in assay [7] was inactive. In assay [6], the Activity entry was “Dose-dependent effect”.

Consider `COc1ccc2c(c1)CN(c1ccc(OC)cc1CO)CN2C=O`, for which the outcome in assay [1] and in assay [2] was Active. For the same compound, the result in assay [3], in assay [4], in assay [5] and in assay [7] was inactive. Further, the Activity result in assay [6] is “Dose-dependent effect”.

For the origin of these results see ChEMBL document CHEMBL1150151, “Dictyoquinazols A, B, and C, new neuroprotective compounds from the mushroom Dictyophora indusiata” (J Nat Prod, 2002).
